Measurements of several laboratories.
Protocols differ between the studies behind these lines. ≈ marks a conversion by molar mass, not a printed value.
Organism: Staphylococcus epidermidis

O=[N+]([O-])c1ccc(-c2nc3cccc(O)c3[nH]2)o1 — MBC (microbial killing): 1 µg/mL (≈ 4.08 µM)
O=[N+]([O-])c1ccc2c(N=Nc3c(O)ccc4ccccc34)c(O)cc(S(=O)(=O)O)c2c1 — MIC50 (microbial growth; broth dilution; 24 h): 250 µM (≈ 110 µg/mL)
Cc1c(NC(=O)CC2=NC(=O)CS2)c(=O)n(-c2ccccc2)n1C — MBC (microbial killing; broth dilution): 1 µg/mL (≈ 2.9 µM)
O=C1NC(=S)S/C1=C\c1ccc(-c2ccc(N(c3ccccc3)c3ccccc3)cc2)c2ccccc12 — MBC (microbial killing; broth dilution; ATCC12228): > 1000 µg/mL
CC(C)Oc1c(NC(=O)c2ccc(NC(=O)c3ccc(NC(=O)[C@H](CC(N)=O)NC(=O)c4ccc(NC(=O)c5ccc(C#N)cn5)cc4)cc3)c(OC(C)C)c2O)ccc(C(=O)O)c1O — MIC (microbial growth; DSM28765): ≤ 0.03 µg/mL
O=[N+]([O-])c1ccc2c(N=Nc3ccc4ccccc4c3O)c(O)cc(S(=O)(=O)O)c2c1 — MIC50 (microbial growth; broth dilution; 24 h): 31 µM (≈ 13.6 µg/mL)
O=C(O)CN1C(=O)/C(=C/c2ccc(-c3ccc(N(c4ccccc4)c4ccccc4)cc3)c3ccccc23)SC1=S — MBC (microbial killing; broth dilution; ATCC12228): 1000 µg/mL (≈ 1750 µM)
CC1(C)S[C@@H]2[C@H](NC(=O)[C@H](N)c3ccccc3)C(=O)N2[C@H]1C(=O)O — inhibition (microbial growth; agar dilution; ATCC12228; 26.93 µM): 100%
N#CC(=Cc1cn(-c2ccccc2)nc1-c1ccccc1)C1=NC(=O)CS1 — MBC (microbial killing; broth dilution): 0.5 µg/mL (≈ 1.35 µM)
CC(C)Oc1c(NC(=O)c2ccc(NC(=O)[C@H](CC(N)=O)NC(=O)c3ccc(NC(=O)c4ccc(C#N)cc4)cc3)cc2)ccc(C(=O)Nc2ccc(C(=O)O)cc2)c1O — MIC (microbial growth; DSM28765): ≤ 0.03 µg/mL
O=C(O)c1cn(C2CC2)c2cc(N3CCNCC3)c(F)cc2c1=O — MIC (microbial growth; broth dilution; ATCC12228): 0.49 µg/mL
COc1cccc(OC)c1C(=O)N[C@@H]1C(=O)N2[C@@H]1SC(C)(C)[C@@H]2C(=O)O — MIC (microbial growth; broth dilution; 12228): 3.13 µM
O=C(O)CN1C(=O)/C(=C/c2c3ccccc3c(-c3ccc(N(c4ccccc4)c4ccccc4)cc3)c3ccccc23)SC1=S — MBC (microbial killing; broth dilution; ATCC12228): > 1000 µg/mL
C/C(=C\c1ccc(O)cc1)C(=O)Nc1ccc(C(=O)N[C@@H](CC(N)=O)C(=O)Nc2ccc(C(=O)Nc3ccc(C(=O)Nc4ccc(C(=O)O)cc4)c(O)c3OC(C)C)cc2)cc1 — MIC (microbial growth; DSM28765): 0.25 µg/mL
